# Most compounds without a hit are left out; they make up all but 2% or so of the library.
# NR2E3 ag-1: agonists of human NR2E3 nuclear receptor; 360,000 tested, 0.35% active; inhibition of corepressor binding, % at 3.98 µM; CHO-S Gal4-NCOR/VP16-NR2E3 two-hybrid, luciferase;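 active = inhibition above the mean of all tested compounds plus 3 SD, cut at about 70% in these data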;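 also: 0% = DMSO with NR2E3 transfected cells and 100% = cells lacking NR2E3 construct; higher means lower luciferase signal from less NR2E3 corepressor binding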
# Target sequence (Q9Y5X4 whole entry, looked up, the tested form may be a part): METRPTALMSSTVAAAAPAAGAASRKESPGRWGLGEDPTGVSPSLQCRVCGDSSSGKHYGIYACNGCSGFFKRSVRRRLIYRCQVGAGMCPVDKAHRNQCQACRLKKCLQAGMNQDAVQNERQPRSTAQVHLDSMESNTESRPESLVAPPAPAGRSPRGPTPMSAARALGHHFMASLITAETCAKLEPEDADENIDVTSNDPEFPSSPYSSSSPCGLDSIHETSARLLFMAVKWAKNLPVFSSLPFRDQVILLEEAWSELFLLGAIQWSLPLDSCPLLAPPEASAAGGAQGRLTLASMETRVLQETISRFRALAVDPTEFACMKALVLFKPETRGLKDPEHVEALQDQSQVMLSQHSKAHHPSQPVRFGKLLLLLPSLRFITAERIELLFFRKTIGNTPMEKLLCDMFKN
# NR2E3 ag-2: agonists of human nuclear receptor NR2E3; inhibition of corepressor binding, % at 4.78 µM; Q9Y5X4; GST-NR2E3/biotin-RetCOR TR-FRET, 1536-well; 320,000 tested, 0.12% active;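 active = percent inhibition above the cutoff of mean plus 3 SD of all tested compounds, set per screening campaign, cut at about 20% in these data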;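 also: 0% = DMSO wells and 100% = biotin wells as full block of FRET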
#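 Material – GST-tagged NR2E3 plus biotinylated RetCOR corepressor · Quantity – NR2E3 fusion 1.35 nM · Times – 5 h incubation at 4 °C · Medium – pH 7.5 Tris-based buffer · Technique – TR-FRET, Eu(K)-anti-GST donor, streptavidin-D2 acceptor, ex 340, em 617/671 nm · Benchmarks – high control biotin, low control 0.6% DMSO · Format – 1536-well plates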
# T cell HTS: T cell immune modulators affecting CD8 T cell-vesicle binding | 330,000 tested, 0.068% active | response (vesicle binding), % at 7 µM | 2C CD8+ T cell-vesicle binding, flow cytometry; hits give low values | AID 2052;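 active = response, share of CD8 T cells binding vesicles, and their 90th percentile fluorescence all below set limits, cut at about 80% in these data, passing the limit was not always enough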;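 also: values below 100% mean blocked vesicle binding to the CD8+ T cells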
#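 material = purified 2C TCR transgenic mouse naive CD8+ T cells | controls = Unloaded micro-vesicles (low), QL9 vesicles with 0.7% DMSO (high) | detection = cytometric PE anti-B7-1 and Alexa647 anti-CD8 signals after 1% paraformaldehyde fixation | incubation = binding step 1.5 h, 37 °C, antibody labelling 20 min, ice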
# Myeloid diff 2: myeloid differentiation induction | ER-HoxA9 myeloid progenitors, lysozyme-GFP differentiation, flow cytometry | calls only at 10 µM | 360,000 tested, 1% active;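 active = normalized GFP-positive differentiation at or above the plate's own cutoff, the solvent-only control mean plus 3 SD; inconclusive = no clear call, values can overlap the other calls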;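 also: cells exposed to compound for four days before flow analysis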
# GAA850 FXN act: activators of GAA850 frataxin (FXN) promoter | HEK293 lucGAA850 FXN promoter luciferase reporter, 24 h; percent of 10 µM SAHA response | activation, % at 6 µM | 360,000 tested, 0.56% active;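 active = activation above the average of all compounds screened plus 3 SD, cutoff fixed separately per campaign, cut at about 7.5% in these data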;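 also: 0% = DMSO wells and 100% = 10 µM SAHA wells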
# * = called active by the depositor; i = inactive; ? = inconclusive; / = no result shown; + = active, no number.
SMILES,NR2E3 ag-1,NR2E3 ag-2,T cell HTS,Myeloid diff 2,GAA850 FXN act
COC(=O)c1cc(N/C(N)=N/c2nc(C)cc(C)n2)cc(C(=O)OC)c1,7.5,/,/,i,-1.5
COCC(=O)Nc1c(C(=O)Nc2ccc3c(c2)OCO3)oc2ccccc12,-18.6,-0.8,266.4,i,0.8
CCCCn1c(NC(=O)c2ccc(F)cc2)c(C#N)c2nc3ccccc3nc21,/,21.6*,226.4,/,/
CCN(CC)S(=O)(=O)c1cc(C(=O)c2nccn2C)ccc1Cl,-12.5,-3.3,123.6,+,-0.7
CCOc1ccc(CCN2C(=S)N([C@@H](Cc3ccc(O)cc3)CN3CCCC3CN3C(=S)NC[C@@H]3Cc3ccc(O)cc3)C[C@@H]2CC(C)C)cc1 (stereo not given in full),-6.9,/,/,i,-9.8
CC(C)C[C@H]1CNC(=S)N1C[C@H]1CCCN1C[C@H](Cc1ccccc1)N1C[C@H](CC(C)C)N(CCc2ccccc2)C1=S,12.3,/,/,?,/
CN(CCCS(=O)(=O)[O-])c1ccc(/C=C/c2ccc3ccccc3[n+]2C)cc1,-7.0,/,169.9,i,-0.7
O=c1c(N=Nc2ccc(O)cc2)c(-c2ccccc2)[nH]n1-c1ccc([N+](=O)[O-])cc1,-6.9,-1.8,275.9,+,2.0
COc1ccc(C(=O)N2CCN(c3ncnc4c(-c5ccccc5)nsc34)CC2)cc1,-1.9,/,/,i,-1.1
CC1=Nc2ccccc2/C1=C/c1c(C)[nH]c2ccccc12,-12.9,/,/,+,1.5
CC(/C=N/NC(=O)C(O)c1ccccc1)=C\c1ccccc1 (stereo not given),-61.2,-0.7,590.4,i,7.8*
O=C(NCc1ccccn1)c1cc(-c2ccccc2)nc2ccccc12,-17.4,1.8,243.5,i,4.0
Cc1cc(=O)c2cc3nc(-c4cccnc4)oc3c(Br)c2o1,/,1.4,0.0*,/,/
CC1(C(=O)NS(=O)(=O)C2CC2)CCCN(C(=O)c2ccccc2)C1 (stereo not given),-6.2,/,/,i,-0.8
CC1(c2ccccc2)NC(=O)N(CC(=O)Nc2ccc(Cl)c(S(=O)(=O)N3CCCCC3)c2)C1=O (stereo not given),-2.8,-1.1,264.6,+,-0.5
CCN(CC)S(=O)(=O)c1ccc(Cl)c(C(=O)OC)c1,-12.3,-3.3,326.4,+,3.6
O=C(c1ccccc1)c1ccc(O)cc1O,-28.8,0.4,137.3,i,4.3
Cc1cccc([C@@H]2[C@@H]3C(=O)N(Cc4ccccc4)C(=O)[C@@H]3[C@]3(C)C(=O)N(c4cccc(F)c4)C(=O)N23)c1,-11.3,3.7,427.5,i,-1.0
Cc1ccc(C2=NN(C(=O)CSc3nccn3C)C(c3ccco3)C2)cc1 (stereo not given),-39.8,2.5,i,+,-1.9
C[C@H]1C=C(C(=O)N2CCOCC2)O[C@@H](OCc2ccc(CO)cc2)C1,-7.8,-0.3,/,+,-1.0
O=C(COc1ccc(Cl)cc1[N+](=O)[O-])N1CCCCCC1,-3.1,-0.3,30.8*,i,-0.5
COc1ccccc1OC(=O)CCN1c2ccccc2Sc2ccccc21,8.3,-3.9,222.4,i,2.4
CC(=O)C(Cc1ccc(Cl)nc1)(Cc1ccc(Cl)nc1)C(C)=O,-5.1,-0.7,115.1,+,-0.9
Cc1ccc(OCC(=O)c2cc(C)n(CC(F)(F)F)c2C)c([N+](=O)[O-])n1,22.9,0.9,384.1,?,1.6
C=CCC[C@H](Cc1ccc(F)cc1)C(=O)OC[C@H](C)NC(=O)[C@@H](CC=C)CC(=O)N[C@H](CO)Cc1ccccc1,-7.2,/,61.0*,i,-4.7
SMILES,NR2E3 ag-1,NR2E3 ag-2,T cell HTS,Myeloid diff 2,GAA850 FXN act
Cc1oc(-c2ccc(Cl)cc2)nc1CN1CCCC(C(=O)NCc2ccco2)C1 (stereo not given),18.8,-0.6,515.6,+,4.0
CC(C)NC(=O)C1(C)CN(S(C)(=O)=O)CC(=O)N1CCc1ccccc1F (stereo not given),/,/,/,i,/
CC(N)c1ccc(Cl)cc1Cl (stereo not given),-3.3,-2.4,32.3*,i,2.2
CC(=O)c1c(C)n(C)c2ccc(OC(=O)c3ccco3)cc12,0.9,2.6,145.3,+,-0.9
CCOc1ccc(CCNC(=O)CCS(=O)(=O)c2ccc(C)cc2)cc1OCC,-3.6,-3.1,0.0*,i,0.3
CSc1ccccc1NC(=O)COc1ccccc1C,-20.3,-0.6,358.9,+,1.4
Cc1cc(C)cc(NC(=O)CCC(=O)Nc2nnc(C(C)C)s2)c1,-1.0,0.7,567.7,+,1.9
O=C1OCCN1N=Cc1ccco1,-6.6,/,/,i,-1.1
CCOC(=O)C1=C(C)NC2=C(C(=O)CC(c3cccs3)C2)C1c1cccs1 (stereo not given),-99.0,2.0,199.1,+,-5.3
COc1ccc(C(=O)c2c(C(F)(F)F)oc3c2C(=O)c2ccccc2C3=O)cc1,92.7*,0.1,630.5,/,-0.2
c1cncc(-c2nc(-c3cccs3)cs2)c1,-42.2,2.2,85.8,+,-0.2
CCOC(=O)c1sc(Nc2ccc(Br)cc2)nc1C,-44.2,2.3,420.8,i,2.8
CCOc1ccc(N=c2scc(-c3ccccc3)n2CCO)cc1,-93.5,0.5,393.6,i,0.8
Cc1[nH]nc2c1C(c1cnn(C)c1)C(C#N)=C(N)O2 (stereo not given),3.7,-0.7,59.3*,i,1.6
CC(C)(C)OC(=O)COc1ccc(/C=N/NC(=O)CN2CCCCC2)cc1,-133.3,/,/,i,2.2
CCCc1ccc(-c2cc(C(=O)NN3CCOCC3)c3ccccc3n2)cc1,-66.0,1.5,431.4,i,8.3*
COc1cc(CN2CC(=O)N(c3cc(Cl)ccc3C)C2=S)cc(OC)c1OC,-3.8,-0.6,984.0,i,-1.7
CCCCCCCCN1C(=O)[C@H](CC(=O)NCc2cccs2)C[C@@]2(C(=O)OC)CC(C)(C)CC=C12,/,/,/,i,/
NC(=O)C1(N2CCCCC2)CCN(C(=O)c2cccs2)CC1,-19.1,2.1,688.0,+,1.0
CCOc1ccc(-n2c(SCC(=O)Nc3ccc(CC)cc3)nc3n[nH]c(C)c3c2=N)cc1,-5.7,2.0,154.8,+,-0.5
CCn1c(SCC(=O)N/N=C/c2ccc(C)o2)nnc1-c1ccc(C(C)(C)C)cc1,-0.1,-1.9,202.8,+,1.8
O=[N+]([O-])c1ccc(-[n+]2ccc3ccccc3c2)c([N+](=O)[O-])c1,-0.3,1.6,253.5,+,-11.1
COc1ccccc1CC(=O)Nc1ccc(C(=O)N2CCCCC2)cc1,0.1,2.8,0.0,i,1.4
CCCCNC(=O)N(O)C1N(/N=C/c2ccco2)C(=S)SC1(C)C (stereo not given),9.2,1.1,239.2,i,0.0
Cc1ccc(C(=O)NCc2ccco2)o1,-7.7,3.6,34.5,+,-0.5
Cc1ccc2nc(/C(C#N)=C/c3ccc(O)c(O)c3)[nH]c2c1,-33.7,-0.8,i,+,7.0
COCCOC(=O)N1CCCCC1c1cc(C(=O)Nc2cccc3c2CCCC3)no1 (stereo not given),2.8,/,/,i,-1.5
CC1(C)Cc2cccc(Oc3cc(NN4CCCCC4)c([N+](=O)[O-])cc3[N+](=O)[O-])c2O1,-2.8,1.5,387.2,i,0.0
